What all share (type): functional
For one test, the system named is Puccinia triticina. In words: Antifungal activity against Puccinia triticina inoculated on 500 ug/mL compound pre-treated wheat plants with 3 to 5 leaves assessed as growth inhibition. A digest of the protocol:
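Healthy wheat plants at the 3-5 leaf stage were sprayed with compound (500 μg/mL) and then inoculated with spores. Inhibition percentage was calculated against the corresponding spore stack.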

Test [1] has as its system Tobacco mosaic virus. As to the kind of experiment: Induction of systemic acquired resistance against Tobacco mosaic virus (TMV) in tobacco plants exposed to 10 ug/mL compound through irrigation based soil treatment followed by 7 days culture under green house conditions assessed as inhibition of viral growth in leaves infected with Tobacco mosaic virus (TMV) measured 72 hr post viral infection by half-leaf juice rubbing method. Set-up: scale not given: the % may be the effect or the level left. The gist of the method: (§1)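 Tobacco plants receive compound either as leaf spray or as soil irrigation. Newly grown leaves are then rubbed with TMV (5.88 × 10-2 μg/mL). Plants are held 72 h at 25 °C and viral lesions are counted. Inhibition ratio = (CK − A)/CK × 100, from mean lesion numbers versus control. Water is CK; tiadinil and BTH are positive controls.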

In test [2] the test system is Tobacco mosaic virus. In words: Induction of systemic acquired resistance against Tobacco mosaic virus (TMV) in tobacco plants exposed to 50 ug/mL compound through irrigation based soil treatment followed by 7 days culture under green house conditions assessed as inhibition of viral growth in leaves infected with Tobacco mosaic virus (TMV) measured 72 hr post viral infection by half-leaf juice rubbing method. Set-up: scale not given: the % may be the effect or the level left. The gist of the method:
(§2)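 Tobacco plants received compound by leaf spray or by soil irrigation, with double-distilled water as CK. Newly grown leaves were then rub-inoculated with TMV (5.88×10-2 μg/mL), and plants were kept at 25 °C for 72 h. Lesions on inoculated leaves were counted. Inhibition = (CK−A)/CK×100 from mean lesion numbers versus control.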

The subject of test [3] is Tobacco mosaic virus. As to the kind of experiment: Induction of systemic acquired resistance against Tobacco mosaic virus (TMV) in tobacco plants exposed to 100 ug/mL compound through irrigation based soil treatment followed by 7 days culture under green house conditions assessed as inhibition of viral growth in leaves infected with Tobacco mosaic virus (TMV) measured 72 hr post viral infection by half-leaf juice rubbing method. Also on record: scale not given: the % may be the effect or the level left. The gist of the method:
as §2

For test [4], the system named is Tobacco mosaic virus. As to the kind of experiment: Induction of systemic acquired resistance against Tobacco mosaic virus (TMV) in tobacco plants exposed to 500 ug/mL compound through irrigation based soil treatment followed by 7 days culture under green house conditions assessed as inhibition of viral growth in leaves infected with Tobacco mosaic virus (TMV) measured 72 hr post viral infection by half-leaf juice rubbing method. Also on record: scale not given: the % may be the effect or the level left. The gist of the method:
as §2

Test [5] concerns Tobacco mosaic virus. As to the kind of experiment: Induction of systemic acquired resistance against Tobacco mosaic virus (TMV) in tobacco plants exposed to 1000 ug/mL compound through irrigation based soil treatment followed by 7 days culture under green house conditions assessed as inhibition of viral growth in leaves infected with Tobacco mosaic virus (TMV) measured 72 hr post viral infection by half-leaf juice rubbing method. Also on record: scale not given: the % may be the effect or the level left. A digest of the protocol: as §2

Test [6] has as its system Tobacco mosaic virus. As to the kind of experiment: Induction of systemic acquired resistance against Tobacco mosaic virus (TMV) in tobacco plants exposed to 10 ug/mL compound through leaf spray followed by 7 days culture under green house conditions assessed as inhibition of viral growth in leaves infected with Tobacco mosaic virus (TMV) measured 72 hr post viral infection by half-leaf juice rubbing method. Also on record: scale not given: the % may be the effect or the level left. A digest of the protocol: as §1

Test [7] deals with Tobacco mosaic virus. As to the kind of experiment: Induction of systemic acquired resistance against Tobacco mosaic virus (TMV) in tobacco plants exposed to 50 ug/mL compound through leaf spray followed by 7 days culture under green house conditions assessed as inhibition of viral growth in leaves infected with Tobacco mosaic virus (TMV) measured 72 hr post viral infection by half-leaf juice rubbing method. Set-up: scale not given: the % may be the effect or the level left. The gist of the method:
as §2

The test system of test [8] is Tobacco mosaic virus. In words: Antiviral activity against Tobacco mosaic virus (TMV) infected tobacco leaves exposed to 1000 ug/mL for 20 min assessed as inhibition of viral growth measured 72 hr post compound treatment compound by half-leaf juice rubbing method. The gist of the method: (§3)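 Half-leaf method on tobacco. A fresh leaf from a plant at the 5-6 leaf age was rub-inoculated with TMV (5.88×10-2 μg/mL) and cut along the main vein. One half was immersed in compound solution and the other in double-distilled water, each for 20 min. Halves were kept at 25 °C and 100% humidity for 72 h, then lesions were counted. Three replicates were run. Inhibition = (CK−A)/CK×100 from mean lesion numbers.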

The test system of test [9] is Tobacco mosaic virus. In words: Induction of systemic acquired resistance against Tobacco mosaic virus (TMV) in tobacco plants exposed to 100 ug/mL compound through leaf spray followed by 7 days culture under green house conditions assessed as inhibition of viral growth in leaves infected with Tobacco mosaic virus (TMV) measured 72 hr post viral infection by half-leaf juice rubbing method. Also on record: scale not given: the % may be the effect or the level left. A digest of the protocol:
as §2

Test [10] has as its system Tobacco mosaic virus. As to the kind of experiment: Induction of systemic acquired resistance against Tobacco mosaic virus (TMV) in tobacco plants exposed to 500 ug/mL compound through leaf spray followed by 7 days culture under green house conditions assessed as inhibition of viral growth in leaves infected with Tobacco mosaic virus (TMV) measured 72 hr post viral infection by half-leaf juice rubbing method. Also on record: scale not given: the % may be the effect or the level left. The gist of the method: as §2

Test [11] relates to Tobacco mosaic virus. In words: Induction of systemic acquired resistance against Tobacco mosaic virus (TMV) in tobacco plants exposed to 1000 ug/mL compound through leaf spray followed by 7 days culture under green house conditions assessed as inhibition of viral growth in leaves infected with Tobacco mosaic virus (TMV) measured 72 hr post viral infection by half-leaf juice rubbing method. Also on record: scale not given: the % may be the effect or the level left. The gist of the method:
as §2

The test system of test [12] is Tobacco mosaic virus. In words: In vivo antiviral activity against Tobacco mosaic virus (TMV) infected tobacco leaves exposed to 10 ug/mL for 20 min assessed as inhibition of viral growth measured 72 hr post compound treatment compound by half-leaf juice rubbing method.
In test [13] the test system is Tobacco mosaic virus. As to the kind of experiment: Antiviral activity against Tobacco mosaic virus (TMV) infected tobacco leaves exposed to 10 ug/mL for 20 min assessed as inhibition of viral growth measured 72 hr post compound treatment compound by half-leaf juice rubbing method. The gist of the method:
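Direct (in vitro) anti-TMV test by half-leaf method. A tobacco leaf at 5-6 leaf age is rubbed with TMV (5.88 × 10-2 μg/mL) and cut along the main vein. One half is immersed in compound and the other in double-distilled water for 20 min. Halves are kept 72 h at 25 °C and 100% humidity, then lesions are counted. Inhibition is derived from mean lesion numbers on the two halves. Triplicates; DHT is the positive control.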

Test [14] relates to Tobacco mosaic virus. As to the kind of experiment: In vivo antiviral activity against Tobacco mosaic virus (TMV) infected tobacco leaves exposed to 50 ug/mL for 20 min assessed as inhibition of viral growth measured 72 hr post compound treatment compound by half-leaf juice rubbing method. A digest of the protocol: as §3
For test [15], the system named is Tobacco mosaic virus. As to the kind of experiment: In vivo antiviral activity against Tobacco mosaic virus (TMV) infected tobacco leaves exposed to 500 ug/mL for 20 min assessed as inhibition of viral growth measured 72 hr post compound treatment compound by half-leaf juice rubbing method. A digest of the protocol:
as §3

The subject of test [16] is Tobacco mosaic virus. As to the kind of experiment: In vivo antiviral activity against Tobacco mosaic virus (TMV) infected tobacco leaves exposed to 100 ug/mL for 20 min assessed as inhibition of viral growth measured 72 hr post compound treatment compound by half-leaf juice rubbing method. A digest of the protocol: as §3
Test [17] has as its system Tobacco mosaic virus. In words: Antiviral activity against Tobacco mosaic virus (TMV) infected tobacco leaves exposed to 500 ug/mL for 20 min assessed as inhibition of viral growth measured 72 hr post compound treatment compound by half-leaf juice rubbing method. The gist of the method:
as §3

Test [18] deals with Tobacco mosaic virus. In words: Antiviral activity against Tobacco mosaic virus (TMV) infected tobacco leaves exposed to 100 ug/mL for 20 min assessed as inhibition of viral growth measured 72 hr post compound treatment compound by half-leaf juice rubbing method. The gist of the method:
as §3

Test [19] concerns Tobacco mosaic virus. As to the kind of experiment: Antiviral activity against Tobacco mosaic virus (TMV) infected tobacco leaves exposed to 50 ug/mL for 20 min assessed as inhibition of viral growth measured 72 hr post compound treatment compound by half-leaf juice rubbing method. A digest of the protocol: as §3

For the compound `CSC(=O)c1cccc2nnsc12` [ACIBENZOLAR-S-METHYL], the “growth inhibition (GI)” value in the test on Puccinia triticina stood at 0%; with Tobacco mosaic virus [8], 8%; in the test on Tobacco mosaic virus [12] it was 6%; in the test on Tobacco mosaic virus [13], 0%; with Tobacco mosaic virus [14], 15%; in the test on Tobacco mosaic virus [15] it was 8%. The “growth inhibition (GI)” value in the test with Tobacco mosaic virus [16] is reported as 10%; with Tobacco mosaic virus [17], 4%; with Tobacco mosaic virus [18], 2%; in the test on Tobacco mosaic virus [19] it was 0%. Moreover, the Activity with Tobacco mosaic virus [1] came to 63%; in the test on Tobacco mosaic virus [2], 92%; with Tobacco mosaic virus [3], 96%; with Tobacco mosaic virus [4], 95%; in the test on Tobacco mosaic virus [5], 98%; with Tobacco mosaic virus [6], 50%. In addition, the Activity with Tobacco mosaic virus [7] was found to be 92%; with Tobacco mosaic virus [9], 95%; with Tobacco mosaic virus [10] it was 95%; in the test with Tobacco mosaic virus [11] it was 97%.

Values taken from ChEMBL document CHEMBL3046238, “Synthesis and biological activity evaluation of 1,2,3-thiadiazole derivatives as potential elicitors with highly systemic acquired resistance” (2009).
